These results are taken from ChEMBL document CHEMBL5033998, “Discovery of DDO-2213 as a Potent and Orally Bioavailable Inhibitor of the WDR5-Mixed Lineage Leukemia 1 Protein-Protein Interaction for the Treatment of MLL Fusion Leukemia” (J Med Chem, 2021).

For orientation: IC50 means the point on the concentration scale where inhibition reaches its midpoint. A word on the half-life: it is the time in which the quantity being followed falls by half. In general, AUC(0-t) refers to exposure summed from dosing to a finite time, without extrapolation to infinity. High values mean more exposure, low ones less exposure. For orientation: AUC(0-inf) means the area under the concentration-time curve extrapolated to infinity. Lower therefore signals low exposure. One may read the MRT as a mean duration of stay, worked out from the concentration-time curve.

Molecules are shown by their SMILES. Active and inactive are the calls of the source. The rule behind the calls is not given here.

Data set [1] addresses T1, Histone-lysine N-methyltransferase 2A (Homo sapiens, UniProt Q03164). Description: Inhibition of MLL1 (unknown origin) in human MV4-11 cells assessed as decrease in H3Kme2 level at 1 to 10 uM measured after 7 days by Western blot analysis. In kind it is cell-based. A digest of the protocol: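 MV4-11 cells exposed to 1, 2.5, 5 and 10 μM; H3K4me1/me2/me3 assessed by Western blot with histone H3 as loading control. Blots blocked in 1% BSA 1 h, primary antibody overnight at 4 °C, DyLight 800 secondary 1 h at 37 °C, infrared imaging.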

A short description of data set [2]: Permeability of compound at pH 7.4 incubated for 4 hrs by PAMPA assay. It is filed as ADME. To be noted: read-out: permeability. A digest of the protocol:
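Double-sink PAMPA: compound diluted in pH 7.4 donor buffer, permeation through artificial membrane to acceptor over 4 h at 25 °C; donor and acceptor read by UV; mean ± SD of three independent experiments.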
(In general: PAMPA measures passive passage across an artificial lipid membrane.)

Data set [3] has as its system K562. Description: Antiproliferative activity against human K562 cells assessed as cell viability incubated for 72 hrs by CCK8 assay. In kind it is functional, cell-based. The settings on record: K562, 72 h. A digest of the protocol: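 Cells seeded at 3000–6000 per well, exposed to inhibitor at several concentrations for 72 h; viability read with CCK8 kit. MV4-11 and K562 grown in modified IMDM + 10% FBS, pen/strep; MOLM-13 in RPMI-1640 + 10% FBS; HUVEC in modified DMEM + 10% FBS; 37 °C, 5% CO2. IC50 as mean ± SD of three independent experiments.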

Data set [4] deals with Histone-lysine N-methyltransferase, H3 lysine-79 specific (Homo sapiens, UniProt Q8TEK3). The data set is described as follows: Inhibition of DOT1L (unknown origin) assessed as effect on H3K79 methylation incubated for 30 mins by Alphascreen assay. A digest of the protocol: (§1)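 AlphaScreen: enzyme, SAM and compound mixed in 10 mM PBS for 30 min at room temperature; acceptor beads and substrate antibody added, 30 min at room temperature, then streptavidin donor beads; read on AlphaScreen reader.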

Data set [5] has as its target T2, N-lysine methyltransferase KMT5A (Homo sapiens, UniProt Q9NQR1).
T2 sequence (Q9NQR1 whole entry): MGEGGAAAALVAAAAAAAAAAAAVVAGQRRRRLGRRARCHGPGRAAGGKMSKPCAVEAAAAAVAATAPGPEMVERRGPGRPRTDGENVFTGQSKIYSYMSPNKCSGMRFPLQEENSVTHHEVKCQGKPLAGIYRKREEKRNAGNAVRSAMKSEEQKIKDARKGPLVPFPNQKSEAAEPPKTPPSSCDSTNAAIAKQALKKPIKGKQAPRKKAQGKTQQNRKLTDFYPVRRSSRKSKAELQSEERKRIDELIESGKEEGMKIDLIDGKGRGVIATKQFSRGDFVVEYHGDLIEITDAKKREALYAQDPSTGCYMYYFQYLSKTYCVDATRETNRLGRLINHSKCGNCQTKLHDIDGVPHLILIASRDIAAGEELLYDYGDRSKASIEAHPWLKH
Description: Inhibition of SET8 (unknown origin) assessed as effect on H4K20 methylation incubated for 30 mins by Alphascreen assay. Summed up:
as §1

The target of data set [6] is Protein arginine N-methyltransferase 5 (Homo sapiens, UniProt O14744). The data set is described as follows: Inhibition of PRMT5 (unknown origin) assessed as effect on H3R8/H4R3 methylation incubated for 30 mins by Alphascreen assay. A digest of the protocol: as §1
The nature of data set [7]: Metabolic stability in rat liver microsomes assessed as half life at 1 uM in presence of NADPH by LC-MS/MS analysis. In kind it is ADME, Microsome. Summed up:
(§2)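 Compound at 1 μM preincubated 5 min at 37 °C with human or rat liver microsomes (0.7 mg/mL) in 100 mM PBS pH 7.4; reaction started with 1 mM NADPH.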
On the technique in general: Microsomes from liver hold many membrane-bound enzymes, among them those of drug oxidation.

Data set [8] can be described thus: Metabolic stability in rat liver microsomes assessed as clearance at 1 uM in presence of NADPH by LC-MS/MS analysis. In kind it is ADME, Microsome. A digest of the protocol: as §2
Data set [9] can be described thus: AUC (0 to t) in Sprague-Dawley rat at 10 mg/kg, po measured upto 24 hrs by LC-MS/MS analysis. More on the design: route oral, dose 10 mg/kg, time <=24. In kind it is ADME, organism-based. To be noted: in vivo. A digest of the protocol: (§3)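 Male SD rats, 6–8 weeks, 220 ± 30 g; single oral dose 10 mg/kg (n = 3). Plasma sampled at 0, 0.25, 0.5, 1, 2, 4, 6, 8 and 24 h, stored at −80 °C, quantified by LC-MS/MS; parameters reported as mean ± SEM.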

Data set [10] is described as follows: AUC (0 to infinity) in Sprague-Dawley rat at 10 mg/kg, po measured upto 24 hrs by LC-MS/MS analysis. It is filed as ADME, organism-based. The arrangement: route oral, dose 10 mg/kg, time <=24. To be noted: in vivo. Summed up: as §3
Data set [11] in a line: Apparent volume of distribution in Sprague-Dawley rat at 10 mg/kg, po measured upto 24 hrs by LC-MS/MS analysis. In kind it is ADME, organism-based. To be noted: in vivo, read-out: Vz/F. Summed up: as §3
Data set [12] in a line: MRT in Sprague-Dawley rat at 2 mg/kg, iv measured upto 24 hrs by LC-MS/MS analysis. The settings on record: in vivo. In kind it is ADME, organism-based.
Data set [13] has as its system MV4-11. The data set is described as follows: Antitumor activity against human MV4-11 cells xenografted in Balb/c nude mouse assessed as tumor growth inhibition at 40 mg/kg, po administered daily for 21 days relative to control. It is filed as functional. To be noted: MV4-11, po, 504 h, time 21 day, read-out: TGI. Summed up: (§4)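 Female BALB/c nude mice (6–8 weeks) given ~5 × 10^6 MV4-11 cells in 0.2 mL PBS into the flank; at 100–150 mm3 randomized (6/group) to vehicle (0.9% saline) or 40, 80, 120 mg/kg oral (hydrochloride salt) daily for 21 days. Volume = length × width²/2 every other day; GI% = [1 − (TVt − TV0)/(CVt − CV0)] × 100%.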
In general terms: In xenograft studies the graft and the host belong to different species.

Data set [14] relates to MV4-11. Description: Antitumor activity against human MV4-11 cells xenografted in Balb/c nude mouse assessed as tumor growth inhibition at 120 mg/kg, po administered daily for 21 days relative to control. It is filed as functional. The settings on record: MV4-11, po, 504 h, time 21 day, read-out: TGI. A digest of the protocol:
as §4

In data set [15] the test system is MV4-11. Description: Antitumor activity against human MV4-11 cells xenografted in Balb/c nude mouse assessed as tumor weight inhibition at 40 mg/kg, po administered daily for 21 days relative to control. The settings on record: MV4-11, po, 504 h, time 21 day. In kind it is functional. A digest of the protocol:
(§5)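 MV4-11 flank xenografts (~5 × 10^6 cells) in female BALB/c nude mice, 6 per group; daily oral dosing (40, 80, 120 mg/kg) or saline vehicle for 21 days, then tumors excised and weighed.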

For data set [16], the target named is T1, Histone-lysine N-methyltransferase 2A. The data set is described as follows: Inhibition of MLL1 (unknown origin) in human MV4-11 cells assessed as decrease in Meis1 mRNA level at 1 to 10 uM measured after 7 days by RT-PCR analysis. It is filed as cell-based. Summed up: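 MV4-11 cells treated 7 days at 0, 1, 2.5, 5, 10 μM; total RNA extracted with TRIzol and Hoxa9/Meis1 transcripts measured by quantitative RT-PCR, in triplicate (n = 3); Student's t-tests.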

For data set [17], the system named is MV4-11. Description: Antitumor activity against human MV4-11 cells xenografted in Balb/c nude mouse assessed as tumor weight inhibition at 80 mg/kg, po administered daily for 21 days relative to control. To be noted: MV4-11, po, 504 h. In kind it is functional. Summed up: as §5
For data set [18], the target named is T1, Histone-lysine N-methyltransferase 2A. Description: Inhibition of MLL1 (unknown origin) histone methyltransferase activity assessed as inhibition of H3K4 methylation incubated for 30 mins by chemiluminescence assay.

T1 sequence (Q03164 1-2718 limits assumed): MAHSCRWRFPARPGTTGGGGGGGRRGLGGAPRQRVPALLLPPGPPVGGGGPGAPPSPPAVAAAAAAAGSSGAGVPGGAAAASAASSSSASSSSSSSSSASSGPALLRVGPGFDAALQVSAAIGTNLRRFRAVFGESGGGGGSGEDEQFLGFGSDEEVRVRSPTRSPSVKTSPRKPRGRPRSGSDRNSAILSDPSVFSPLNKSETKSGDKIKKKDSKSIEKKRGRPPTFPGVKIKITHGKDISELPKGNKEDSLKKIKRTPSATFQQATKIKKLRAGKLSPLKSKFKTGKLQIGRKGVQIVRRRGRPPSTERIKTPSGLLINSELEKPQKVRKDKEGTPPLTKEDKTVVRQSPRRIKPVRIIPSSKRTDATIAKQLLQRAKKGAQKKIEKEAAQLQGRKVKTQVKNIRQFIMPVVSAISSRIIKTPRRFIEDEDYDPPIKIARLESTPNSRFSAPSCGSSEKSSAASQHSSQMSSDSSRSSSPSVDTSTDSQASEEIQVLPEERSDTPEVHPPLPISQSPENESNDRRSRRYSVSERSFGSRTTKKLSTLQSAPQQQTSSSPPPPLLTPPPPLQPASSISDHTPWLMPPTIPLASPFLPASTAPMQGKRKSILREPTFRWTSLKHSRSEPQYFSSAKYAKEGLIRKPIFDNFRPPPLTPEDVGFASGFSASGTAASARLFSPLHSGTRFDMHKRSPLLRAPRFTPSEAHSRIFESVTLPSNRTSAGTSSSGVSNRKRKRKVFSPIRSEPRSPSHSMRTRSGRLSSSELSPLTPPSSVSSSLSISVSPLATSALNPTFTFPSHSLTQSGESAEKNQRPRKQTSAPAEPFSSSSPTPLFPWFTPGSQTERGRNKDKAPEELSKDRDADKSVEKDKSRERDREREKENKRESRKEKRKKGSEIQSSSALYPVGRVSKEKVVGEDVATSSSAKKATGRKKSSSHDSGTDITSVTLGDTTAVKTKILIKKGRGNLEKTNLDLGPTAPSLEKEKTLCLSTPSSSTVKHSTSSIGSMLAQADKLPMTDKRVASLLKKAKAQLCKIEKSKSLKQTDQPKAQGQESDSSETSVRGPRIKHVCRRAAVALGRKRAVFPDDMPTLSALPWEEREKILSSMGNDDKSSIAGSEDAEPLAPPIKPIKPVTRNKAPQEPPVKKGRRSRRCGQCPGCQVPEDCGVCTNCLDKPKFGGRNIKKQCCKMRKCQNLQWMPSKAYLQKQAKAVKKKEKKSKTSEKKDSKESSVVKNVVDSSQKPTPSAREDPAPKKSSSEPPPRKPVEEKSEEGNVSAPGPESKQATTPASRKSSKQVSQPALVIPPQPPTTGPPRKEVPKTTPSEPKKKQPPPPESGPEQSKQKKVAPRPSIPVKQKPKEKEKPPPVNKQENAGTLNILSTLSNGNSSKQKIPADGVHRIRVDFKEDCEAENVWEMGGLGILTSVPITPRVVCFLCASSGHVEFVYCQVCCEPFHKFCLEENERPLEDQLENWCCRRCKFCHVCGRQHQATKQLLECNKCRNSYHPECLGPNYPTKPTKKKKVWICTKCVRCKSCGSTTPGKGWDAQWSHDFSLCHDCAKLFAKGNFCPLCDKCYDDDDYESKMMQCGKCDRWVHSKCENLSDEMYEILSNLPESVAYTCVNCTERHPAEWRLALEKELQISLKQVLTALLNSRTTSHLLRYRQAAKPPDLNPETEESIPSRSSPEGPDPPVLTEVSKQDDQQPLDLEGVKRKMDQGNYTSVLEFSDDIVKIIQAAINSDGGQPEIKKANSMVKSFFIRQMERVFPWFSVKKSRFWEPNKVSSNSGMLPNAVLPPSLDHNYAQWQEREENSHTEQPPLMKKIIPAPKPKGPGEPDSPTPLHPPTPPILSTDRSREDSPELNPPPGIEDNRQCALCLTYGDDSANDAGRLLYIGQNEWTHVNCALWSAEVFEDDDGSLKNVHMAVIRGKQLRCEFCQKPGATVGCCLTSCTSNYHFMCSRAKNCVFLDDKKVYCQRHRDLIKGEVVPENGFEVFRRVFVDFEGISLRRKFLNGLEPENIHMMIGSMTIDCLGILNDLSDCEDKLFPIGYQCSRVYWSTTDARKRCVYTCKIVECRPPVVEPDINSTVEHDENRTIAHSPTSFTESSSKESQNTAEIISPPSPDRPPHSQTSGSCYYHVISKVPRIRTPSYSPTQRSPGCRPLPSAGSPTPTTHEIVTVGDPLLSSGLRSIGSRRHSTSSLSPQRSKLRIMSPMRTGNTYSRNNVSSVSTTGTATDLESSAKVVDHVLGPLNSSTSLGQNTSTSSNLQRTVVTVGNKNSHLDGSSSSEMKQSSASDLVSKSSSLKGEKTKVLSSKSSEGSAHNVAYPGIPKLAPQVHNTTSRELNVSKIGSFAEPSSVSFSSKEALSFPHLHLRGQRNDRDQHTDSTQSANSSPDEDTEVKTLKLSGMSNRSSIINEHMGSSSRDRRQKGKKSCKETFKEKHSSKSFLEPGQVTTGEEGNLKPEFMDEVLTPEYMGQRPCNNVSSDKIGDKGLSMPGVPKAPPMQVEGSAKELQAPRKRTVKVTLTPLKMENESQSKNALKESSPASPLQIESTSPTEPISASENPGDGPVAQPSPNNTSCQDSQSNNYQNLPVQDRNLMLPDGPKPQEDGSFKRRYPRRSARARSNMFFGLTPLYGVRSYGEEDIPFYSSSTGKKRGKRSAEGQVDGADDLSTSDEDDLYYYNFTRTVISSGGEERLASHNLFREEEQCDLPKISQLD
T1 sequence (Q03164 2719-3969 limits assumed): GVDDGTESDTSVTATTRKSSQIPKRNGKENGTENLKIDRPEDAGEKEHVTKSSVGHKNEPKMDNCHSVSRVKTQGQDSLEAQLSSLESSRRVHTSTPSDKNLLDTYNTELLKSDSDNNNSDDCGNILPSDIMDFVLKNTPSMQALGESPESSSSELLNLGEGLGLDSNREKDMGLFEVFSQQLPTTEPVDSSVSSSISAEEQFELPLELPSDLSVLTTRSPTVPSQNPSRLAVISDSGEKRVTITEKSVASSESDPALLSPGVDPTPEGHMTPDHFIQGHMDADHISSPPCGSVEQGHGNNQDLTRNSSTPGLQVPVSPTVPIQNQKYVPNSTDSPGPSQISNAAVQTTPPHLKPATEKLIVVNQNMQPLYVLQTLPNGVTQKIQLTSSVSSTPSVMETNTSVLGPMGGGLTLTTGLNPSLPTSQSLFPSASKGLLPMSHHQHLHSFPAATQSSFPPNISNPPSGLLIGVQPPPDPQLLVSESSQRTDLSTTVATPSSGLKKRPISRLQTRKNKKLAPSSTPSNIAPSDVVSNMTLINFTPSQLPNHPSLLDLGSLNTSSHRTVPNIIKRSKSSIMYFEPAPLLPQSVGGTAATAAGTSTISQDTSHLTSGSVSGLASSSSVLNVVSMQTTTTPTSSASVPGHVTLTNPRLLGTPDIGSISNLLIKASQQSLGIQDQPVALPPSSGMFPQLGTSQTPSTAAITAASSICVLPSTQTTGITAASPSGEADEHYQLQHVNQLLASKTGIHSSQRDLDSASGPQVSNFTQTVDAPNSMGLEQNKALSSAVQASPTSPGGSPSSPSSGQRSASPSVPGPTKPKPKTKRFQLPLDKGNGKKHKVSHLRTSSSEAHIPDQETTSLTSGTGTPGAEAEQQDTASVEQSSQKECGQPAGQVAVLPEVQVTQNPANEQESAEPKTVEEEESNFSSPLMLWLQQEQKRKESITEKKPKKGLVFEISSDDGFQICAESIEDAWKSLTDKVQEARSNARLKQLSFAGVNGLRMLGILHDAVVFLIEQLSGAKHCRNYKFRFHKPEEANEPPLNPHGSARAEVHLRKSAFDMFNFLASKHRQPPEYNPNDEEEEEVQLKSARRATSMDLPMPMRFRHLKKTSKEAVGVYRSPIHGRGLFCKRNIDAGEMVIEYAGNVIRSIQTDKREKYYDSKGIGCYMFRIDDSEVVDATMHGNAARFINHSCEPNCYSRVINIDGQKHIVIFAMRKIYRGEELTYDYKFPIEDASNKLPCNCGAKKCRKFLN
Protein arginine N-methyltransferase 5, sequence (O14744 whole entry): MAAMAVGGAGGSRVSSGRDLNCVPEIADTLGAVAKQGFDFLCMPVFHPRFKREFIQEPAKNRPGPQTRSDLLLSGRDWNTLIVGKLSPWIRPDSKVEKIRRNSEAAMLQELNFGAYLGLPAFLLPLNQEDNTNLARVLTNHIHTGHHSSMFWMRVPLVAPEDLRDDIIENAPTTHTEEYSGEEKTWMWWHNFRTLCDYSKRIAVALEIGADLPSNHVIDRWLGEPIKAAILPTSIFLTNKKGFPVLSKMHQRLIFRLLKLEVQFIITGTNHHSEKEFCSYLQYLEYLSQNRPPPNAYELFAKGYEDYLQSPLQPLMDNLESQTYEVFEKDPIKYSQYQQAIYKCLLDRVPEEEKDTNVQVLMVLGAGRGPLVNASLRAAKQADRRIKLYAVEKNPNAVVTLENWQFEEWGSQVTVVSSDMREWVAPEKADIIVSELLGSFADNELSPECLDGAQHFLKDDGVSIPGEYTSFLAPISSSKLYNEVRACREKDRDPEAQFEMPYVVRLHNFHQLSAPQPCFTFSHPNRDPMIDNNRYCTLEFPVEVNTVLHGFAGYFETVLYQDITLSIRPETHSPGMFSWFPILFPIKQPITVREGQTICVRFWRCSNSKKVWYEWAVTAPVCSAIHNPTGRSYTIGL

For the molecule `CN1CCN(c2cc(F)c(-c3ccc(C(=O)N(C)C)cc3)cc2Nc2ncnc(Cl)c2N)CC1`, the inhibition result in data set [1] and in data set [16] was “Active” each time. The Papp at 4 h in data set [2] came to 20.2 ×10⁻⁶ cm/s. In addition, the IC50 was more than 100 µM in data set [3]; more than 100 µM in data set [4]; more than 100 µM in data set [5]; more than 100 µM in [6]; 0.78 µM in data set [18]. In [7], the half-life at 1 µM was found to be 1.1 h. In data set [8], the CLH amounted to 15 µL/min/mg. The molecule further displayed an AUC(0-t) at 24 h in data set [9] of 1320 ng·h/mL. Moreover, in data set [10], the AUC(0-inf) turned out to be 1740 ng·h/mL. Further, the Vd/F in data set [11] came out at 37.1 L/kg. In [12], the mean residence time MRT turned out to be 1.18 h. Further, the inhibition in vivo at 40 mg/kg amounted to 39.4% in data set [13] and 36.4% in data set [15]. In data set [14], the inhibition in vivo at 120 mg/kg was found to be 54.5%. Besides, in data set [17], the inhibition in vivo at 80 mg/kg came to 51.6%.
